Measured values published in ChEMBL document CHEMBL4350998, “Design, synthesis, and structure-activity relationship studies of l-amino alcohol derivatives as broad-spectrum antifungal agents” (Eur J Med Chem, 2019).

Tests used:
[1] = test system: Cryptococcus neoformans; experiment: Antifungal activity against Cryptococcus neoformans CGMCC 2.3161 assessed as inhibition of visible microbial growth by NCCLS protocol based method; format: functional
Procedure, shortened: (§1)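 Compounds dissolved in DMSO and serially diluted into growth medium. MIC was read as the lowest concentration that inhibited visible fungal growth.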

[2] = test system: Candida albicans; experiment: Antifungal activity against Candida albicans ATCC SC5314 assessed as inhibition of visible microbial growth by NCCLS protocol based method; format: functional; procedure, shortened: as §1
[3] = test system: Candida albicans; experiment: Antifungal activity against Candida albicans CPCC 400523 assessed as inhibition of visible microbial growth by NCCLS protocol based method; format: functional
[4] = test system: Aspergillus fumigatus; experiment: Antifungal activity against Aspergillus fumigatus CGMCC 3.7795 assessed as inhibition of visible microbial growth by NCCLS protocol based method; format: functional; procedure, shortened: as §1
[5] = test system: Candida tropicalis; experiment: Antifungal activity against Candida tropicalis CGMCC 2.3739 assessed as inhibition of visible microbial growth by NCCLS protocol based method; format: functional; procedure, shortened: as §1
[6] = test system: Candida albicans; experiment: Antifungal activity against fluconazole-resistant Candida albicans Strain CaR assessed as inhibition of visible microbial growth by NCCLS protocol based method; format: functional
Procedure, shortened: (§2)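 Broth dilution MIC against clinical fluconazole-resistant C. albicans isolates from AIDS patients. Compounds dissolved in DMSO and serially diluted into growth medium. MIC was taken as the lowest concentration that inhibits visible fungal growth. Fluconazole and itraconazole served as positive controls.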

[7] = Cytotoxicity in human A549 cells assessed as reduction in cell viability at 0.08 uM/L incubated for 24 hrs by MTT assay relative to control; format: cell-based; conditions: read-out: INH
Procedure, shortened: (§3)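 A549 cells were seeded at 3000 cells/well and preincubated for 16 h at 37 °C, 5% CO2. Medium was then replaced with fresh medium holding compound (DMSO stock diluted to final 0.08, 0.4, 2.0, 10 or 50 μM/L). Exposure lasted 24 h at 37 °C, 5% CO2, followed by MTT for 4 h and absorbance at 490 nm. Results are given as % inhibition.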

[8] = Stability in human plasma assessed as parent compound remaining at 100 uM after 120 mins LC/MS/MS analysis relative to control; format: ADME, cell-free; conditions: read-out: Stability
Procedure, shortened: (§4)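 Thawed human plasma was cleared at 4000 rpm and spiked from a 100 μM dosing solution to a final 2 μM, in duplicate, at 37 °C. Propantheline served as positive control. Sampling at 0, 10, 30, 60 and 120 min into ACN/MeOH stop solution with tolbutamide and labetalol internal standards. After centrifugation, supernatant was diluted with water and run by LC/MS/MS. % remaining was taken from the analyte/IS peak-area ratio, with no standard curve.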

[9] = Stability in human plasma assessed as parent compound remaining at 100 uM after 60 mins LC/MS/MS analysis relative to control; format: ADME, cell-free; conditions: read-out: Stability; procedure, shortened: as §4
[10] = test system: Candida albicans; experiment: Antifungal activity against fluconazole-resistant Candida albicans Strain 17# assessed as inhibition of visible microbial growth by NCCLS protocol based method; format: functional; procedure, shortened: as §2
[11] = Cytotoxicity in human A549 cells assessed as reduction in cell viability at 2 uM/L incubated for 24 hrs by MTT assay relative to control; format: cell-based; conditions: read-out: INH; procedure, shortened: as §3
[12] = Cytotoxicity in human A549 cells assessed as reduction in cell viability at 0.40 uM/L incubated for 24 hrs by MTT assay relative to control; format: cell-based; conditions: read-out: INH; procedure, shortened: as §3
[13] = Cytotoxicity in human A549 cells assessed as reduction in cell viability at 10 uM/L incubated for 24 hrs by MTT assay relative to control; format: cell-based; conditions: read-out: INH; procedure, shortened: as §3
[14] = Cytotoxicity in human A549 cells assessed as reduction in cell viability at 50 uM/L incubated for 24 hrs by MTT assay relative to control; format: cell-based; conditions: read-out: INH; procedure, shortened: as §3

| MIC [1] | MIC [2] | MIC [3] | MIC [4] | MIC [5] | Compound | MIC [6] | cytotoxicity at 24 h, 0.08 µM [7] | remaining at 2 h, 100 µM [8] | remaining at 1 h, 100 µM [9] | MIC [10] | cytotoxicity at 24 h, 2 µM [11] | cytotoxicity at 24 h, 0.4 µM [12] | cytotoxicity at 24 h, 10 µM [13] | cytotoxicity at 24 h, 50 µM [14] |
| --- | --- | --- | --- | --- | --- | --- | --- | --- | --- | --- | --- | --- | --- | --- |
| 1 µg/mL | < 0.03 µg/mL | < 0.03 µg/mL | > 64 µg/mL | < 0.03 µg/mL | CC(C)C[C@@H](Cn1ccnc1)NC(=O)c1ccc(-c2ccccc2)cc1 |  |  |  |  |  |  |  |  |  |
| 2 µg/mL | < 0.03 µg/mL | 0.06 µg/mL | > 64 µg/mL | 0.06 µg/mL | CC(C)[C@@H](Cn1ccnc1)NC(=O)c1ccc(-c2cccc(F)c2)cc1 |  |  |  |  |  |  |  |  |  |
| 0.25 µg/mL | < 0.03 µg/mL | 0.125 µg/mL | > 64 µg/mL | < 0.03 µg/mL | O=C(N[C@@H](Cc1ccccc1)Cn1ccnc1)c1ccc(-c2ccccc2)cc1 |  |  |  |  |  |  |  |  |  |
| 4 µg/mL | < 0.03 µg/mL | 0.06 µg/mL | > 64 µg/mL | < 0.03 µg/mL | CC(C)C[C@@H](Cn1ccnc1)NC(=O)c1ccc(-c2ccccc2)c(F)c1 |  |  |  |  |  |  |  |  |  |
| 1 µg/mL | < 0.03 µg/mL | 0.06 µg/mL | > 64 µg/mL | 0.06 µg/mL | CC[C@H](C)[C@@H](Cn1ccnc1)NC(=O)c1ccc(-c2ccccc2F)cc1 |  |  |  |  |  |  |  |  |  |
| > 64 µg/mL | 0.5 µg/mL | 4 µg/mL | 1 µg/mL | 0.25 µg/mL | C[C@@H](Cn1ccnc1)NC(=O)c1ccc(-c2ccccc2)cc1 |  |  |  |  |  |  |  |  |  |
| > 64 µg/mL | > 16 µg/mL | > 16 µg/mL | > 64 µg/mL | 2 µg/mL | CC[C@H](C)[C@@H](Cn1ccnc1)NC(=O)c1ccc(-c2ccccc2)c(C)c1 |  |  |  |  |  |  |  |  |  |
| > 64 µg/mL | 0.125 µg/mL | 0.25 µg/mL | 2 µg/mL | 0.25 µg/mL | CC[C@H](C)[C@@H](Cn1cncn1)NC(=O)c1ccc(-c2ccccc2)cc1F |  |  |  |  |  |  |  |  |  |
| > 64 µg/mL | 0.25 µg/mL | 1 µg/mL | > 64 µg/mL | 0.125 µg/mL | CC[C@H](C)[C@@H](Cn1ccnc1)NC(=O)c1ccc(-c2ccccc2)cc1OC |  |  |  |  |  |  |  |  |  |
| > 64 µg/mL | 0.06 µg/mL | 0.25 µg/mL | > 64 µg/mL | 0.125 µg/mL | CC[C@H](C)[C@@H](Cn1ccnc1)NC(=O)c1ccc(-c2ccccc2)cc1Cl |  |  |  |  |  |  |  |  |  |
| 0.5 µg/mL | < 0.03 µg/mL | 0.06 µg/mL | > 64 µg/mL | < 0.03 µg/mL | O=C(N[C@@H](Cc1ccccc1)Cn1ccnc1)c1ccc(-c2ccccc2)c(F)c1 |  |  |  |  |  |  |  |  |  |
| 2 µg/mL | < 0.03 µg/mL | 0.06 µg/mL | > 64 µg/mL | 0.06 µg/mL | CC[C@H](C)[C@@H](Cn1ccnc1)NC(=O)c1ccc(-c2ccccc2)c(F)c1 |  |  |  |  |  |  |  |  |  |
| 4 µg/mL | 0.125 µg/mL | 0.25 µg/mL | 8 µg/mL | 0.125 µg/mL | CC[C@H](C)[C@@H](Cn1ccnc1)NC(=O)c1ccc(-c2ccc(F)cc2)cc1F |  |  |  |  |  |  |  |  |  |
| 4 µg/mL | < 0.03 µg/mL | 0.06 µg/mL | 4 µg/mL | < 0.03 µg/mL | CC[C@H](C)[C@@H](Cn1ccnc1)NC(=O)c1ccc(-c2cccc(F)c2)cc1F |  |  |  |  |  |  |  |  |  |
| 0.5 µg/mL | < 0.03 µg/mL | < 0.03 µg/mL | > 64 µg/mL | < 0.03 µg/mL | CC[C@H](C)[C@@H](Cn1ccnc1)NC(=O)c1ccc(-c2ccccc2)cc1 |  |  |  |  |  |  |  |  |  |
| 4 µg/mL | 0.5 µg/mL | 4 µg/mL | > 64 µg/mL | 0.25 µg/mL | CC[C@H](C)[C@@H](Cn1ccnc1)NC(=O)c1ccc(-c2ccccc2)c(Cl)c1 |  |  |  |  |  |  |  |  |  |
| 1 µg/mL | 0.125 µg/mL | 0.25 µg/mL | > 64 µg/mL | 0.125 µg/mL | CC[C@H](C)[C@@H](Cn1ccnc1)NC(=O)c1ccc(-c2ccc(F)cc2)cc1 |  |  |  |  |  |  |  |  |  |
| 2 µg/mL | < 0.03 µg/mL | 0.06 µg/mL | 4 µg/mL | < 0.03 µg/mL | CCC[C@@H](Cn1ccnc1)NC(=O)c1ccc(-c2ccccc2)cc1 |  |  |  |  |  |  |  |  |  |
| > 64 µg/mL | 0.25 µg/mL | 1 µg/mL | > 64 µg/mL | 0.5 µg/mL | CC[C@H](C)[C@@H](Cn1ccnc1)NC(=O)c1ccc(-c2ccccc2)cc1C |  |  |  |  |  |  |  |  |  |
| > 64 µg/mL | < 0.03 µg/mL | 0.06 µg/mL | > 64 µg/mL | < 0.03 µg/mL | O=C(N[C@@H](Cc1ccccc1)Cn1ccnc1)c1ccc(-c2ccccc2)cc1F |  |  |  |  |  |  |  |  |  |
| 1 µg/mL | < 0.03 µg/mL | 0.06 µg/mL | > 64 µg/mL | 0.06 µg/mL | CC(C)[C@@H](Cn1ccnc1)NC(=O)c1ccc(-c2ccccc2F)cc1 |  |  |  |  |  |  |  |  |  |
| 1 µg/mL | 0.25 µg/mL | 0.5 µg/mL | 32 µg/mL | 0.25 µg/mL | CC(C)[C@@H](Cn1ccnc1)NC(=O)c1ccc(-c2ccc(F)cc2)cc1 |  |  |  |  |  |  |  |  |  |
| 1 µg/mL | < 0.03 µg/mL | 0.06 µg/mL | 8 µg/mL | < 0.03 µg/mL | CC(C)[C@@H](Cn1ccnc1)NC(=O)c1ccc(-c2ccccc2)cc1 |  |  |  |  |  |  |  |  |  |
| 16 µg/mL | < 0.06 µg/mL | 0.25 µg/mL | 4 µg/mL | 0.125 µg/mL | CC[C@@H](Cn1ccnc1)NC(=O)c1ccc(-c2ccccc2)cc1 |  |  |  |  |  |  |  |  |  |
| 2 µg/mL | < 0.03 µg/mL | 0.125 µg/mL | > 64 µg/mL | 0.06 µg/mL | CC[C@H](C)[C@@H](Cn1ccnc1)NC(=O)c1ccc(-c2cccc(F)c2)cc1 |  |  |  |  |  |  |  |  |  |
| > 64 µg/mL | > 16 µg/mL | > 16 µg/mL | > 64 µg/mL | 8 µg/mL | CC(C)[C@H](Cn1ccnc1)NC(=O)c1ccc(-c2ccccc2)cc1 |  |  |  |  |  |  |  |  |  |
| 2 µg/mL | < 0.03 µg/mL | 0.06 µg/mL | > 64 µg/mL | 0.06 µg/mL | CC(C)[C@@H](Cn1ccnc1)NC(=O)c1ccc(-c2ccccc2)c(F)c1 |  |  |  |  |  |  |  |  |  |
| < 0.125 µg/mL | < 0.03 µg/mL | < 0.03 µg/mL | < 0.125 µg/mL | < 0.03 µg/mL | CCC(C)n1ncn(-c2ccc(N3CCN(c4ccc(OCC5COC(Cn6cncn6)(c6ccc(Cl)cc6Cl)O5)cc4)CC3)cc2)c1=O (stereo not drawn) [ITRACONAZOLE] |  |  |  |  |  |  |  |  |  |
|  |  |  |  |  | C[C@@H](c1ncncc1F)[C@](O)(Cn1cncn1)c1ccc(F)cc1F [VORICONAZOLE] |  | 17.1% |  |  |  | 25.5% | 20.3% | 32% | 36.7% |

| Compound | MIC [1] | MIC [2] | MIC [3] | MIC [4] | MIC [5] | MIC [6] | cytotoxicity at 24 h, 0.08 µM [7] | remaining at 2 h, 100 µM [8] | remaining at 1 h, 100 µM [9] | MIC [10] | cytotoxicity at 24 h, 2 µM [11] | cytotoxicity at 24 h, 0.4 µM [12] | cytotoxicity at 24 h, 10 µM [13] | cytotoxicity at 24 h, 50 µM [14] |
| --- | --- | --- | --- | --- | --- | --- | --- | --- | --- | --- | --- | --- | --- | --- |
| CC[C@H](C)[C@@H](Cn1ccnc1)NC(=O)c1ccc(-c2ccccc2)cc1F | 1 µg/mL | < 0.03 µg/mL | < 0.03 µg/mL | 2 µg/mL | < 0.03 µg/mL | 4 µg/mL | 1.2% | 86.3% | 113% | 2 µg/mL | 1.2% | 1% | 3.1% | 14% |
| CC(C)[C@@H](Cn1ccnc1)NC(=O)c1ccc(-c2ccccc2)cc1F | 2 µg/mL | < 0.03 µg/mL | 0.06 µg/mL | 1 µg/mL | < 0.03 µg/mL | 32 µg/mL |  |  |  | 4 µg/mL |  |  |  |  |
| CC(C)C[C@@H](Cn1ccnc1)NC(=O)c1ccc(-c2ccccc2)cc1F | 2 µg/mL | < 0.03 µg/mL | 0.06 µg/mL | 2 µg/mL | < 0.03 µg/mL | 4 µg/mL |  |  |  | 1 µg/mL |  |  |  |  |
